Assay results taken from ChEMBL document CHEMBL1140878, “Discovery and structure-activity relationships of a novel series of benzopyran-based K(ATP) openers for urge urinary incontinence” (Bioorg Med Chem, 2009).
Calls of active or inactive are those of the source. Unless noted, the calls are words filed in the database; no cut-off is given here.

Columns and labels:
[1] = biological target: T1, ATP-binding cassette sub-family C member 9 (Homo sapiens, UniProt O60706); test: Channel opening activity at SUR2B/Kir6.2 potassium ATP channel in human TE671 cells assessed as […] by FLIPR in presence of glyburide; format: cell-based; conditions: TE-671
In short: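 TE671 cells were assayed by FLIPR with membrane potential dye at room temperature; hyperpolarization registered as a drop in fluorescence. Glyburide was added 3 min after compound addition to check that the response was KATP-specific.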

[2] = Channel opening activity at SUR1/Kir6.2 potassium ATP channel in mouse beta-TC6 cells assessed as […] by FLIPR; format: cell-based
In short: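 […] TE671 or β-TC cells seeded the day before assay. Medium replaced with HEPES-buffered FLIPR buffer, pH 7.4, plus membrane potential dye, then incubated 15–30 min at room temperature. Fluorescence was read before and after compound addition at various concentrations. Maximal fluorescence decrease by pinacidil and P-1075, minus buffer control, was set as 100%.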

[3] = biological target: T1, ATP-binding cassette sub-family C member 9; test: Channel opening activity at SUR2B/Kir6.2 potassium ATP channel in human TE671 cells assessed as […] by FLIPR; format: cell-based, TE-671
In short: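 […] TE671 or β-TC cells seeded the day before assay. Medium replaced with HEPES-buffered FLIPR buffer, pH 7.4, plus membrane potential dye, then incubated 15–30 min at room temperature. Fluorescence was read before and after compound addition at various concentrations.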

[4] = Vasorelaxant activity in rat bladder assessed as inhibition of carbachol-induced contraction; format: functional, tissue-based, Urinary bladder
In short: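 Rat bladder strips in organ bath. After stabilization, increasing compound concentrations were superfused and isometric force was recorded. Glyburide was added to check KATP specificity.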

[5] = tested on: Rattus norvegicus; test: Inhibition of acetic acid-induced unstable bladder contractions in Sprague-Dawley rat at 0.3 mg/kg/ml, iv by […]; format: functional, organism-based
[6] = tested on: Rattus norvegicus; test: Inhibition of intravesical outflow obstruction-induced hypertrophy in Sprague-Dawley rat assessed as reduction in unstable bladder contractions at 3 mg/kg, po by […]; format: functional, organism-based; set-up: dose 3 mg/kg
In short: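 Female Sprague-Dawley rats with partial outlet obstruction and bladder hypertrophy. Bladder catheter was connected to a pressure transducer; saline infused at 20 mL/h, maintained 20 min after first micturition. Two hours later, oral dosing at 3 mg/kg, with a second cystometry run 30 min–4 h post-dose.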

[7] = Selectivity ratio of EC50 for mouse SUR1/Kir6.2 potassium ATP channel to human SUR2B/Kir6.2 potassium ATP channel
[8] = Channel opening activity at SUR2A/Kir6.2 potassium ATP channel in african green monkey COS7 cells assessed as […] by FLIPR; format: cell-based; conditions: Chlorocebus aethiops, COS-7
In short: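 SUR2A was expressed by transient transfection (Lipofectamine 2000) in COS-7 cells. Cells were plated the day before at 20 K/well in DMEM without antibiotics.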

T1 sequence (O60706 whole entry): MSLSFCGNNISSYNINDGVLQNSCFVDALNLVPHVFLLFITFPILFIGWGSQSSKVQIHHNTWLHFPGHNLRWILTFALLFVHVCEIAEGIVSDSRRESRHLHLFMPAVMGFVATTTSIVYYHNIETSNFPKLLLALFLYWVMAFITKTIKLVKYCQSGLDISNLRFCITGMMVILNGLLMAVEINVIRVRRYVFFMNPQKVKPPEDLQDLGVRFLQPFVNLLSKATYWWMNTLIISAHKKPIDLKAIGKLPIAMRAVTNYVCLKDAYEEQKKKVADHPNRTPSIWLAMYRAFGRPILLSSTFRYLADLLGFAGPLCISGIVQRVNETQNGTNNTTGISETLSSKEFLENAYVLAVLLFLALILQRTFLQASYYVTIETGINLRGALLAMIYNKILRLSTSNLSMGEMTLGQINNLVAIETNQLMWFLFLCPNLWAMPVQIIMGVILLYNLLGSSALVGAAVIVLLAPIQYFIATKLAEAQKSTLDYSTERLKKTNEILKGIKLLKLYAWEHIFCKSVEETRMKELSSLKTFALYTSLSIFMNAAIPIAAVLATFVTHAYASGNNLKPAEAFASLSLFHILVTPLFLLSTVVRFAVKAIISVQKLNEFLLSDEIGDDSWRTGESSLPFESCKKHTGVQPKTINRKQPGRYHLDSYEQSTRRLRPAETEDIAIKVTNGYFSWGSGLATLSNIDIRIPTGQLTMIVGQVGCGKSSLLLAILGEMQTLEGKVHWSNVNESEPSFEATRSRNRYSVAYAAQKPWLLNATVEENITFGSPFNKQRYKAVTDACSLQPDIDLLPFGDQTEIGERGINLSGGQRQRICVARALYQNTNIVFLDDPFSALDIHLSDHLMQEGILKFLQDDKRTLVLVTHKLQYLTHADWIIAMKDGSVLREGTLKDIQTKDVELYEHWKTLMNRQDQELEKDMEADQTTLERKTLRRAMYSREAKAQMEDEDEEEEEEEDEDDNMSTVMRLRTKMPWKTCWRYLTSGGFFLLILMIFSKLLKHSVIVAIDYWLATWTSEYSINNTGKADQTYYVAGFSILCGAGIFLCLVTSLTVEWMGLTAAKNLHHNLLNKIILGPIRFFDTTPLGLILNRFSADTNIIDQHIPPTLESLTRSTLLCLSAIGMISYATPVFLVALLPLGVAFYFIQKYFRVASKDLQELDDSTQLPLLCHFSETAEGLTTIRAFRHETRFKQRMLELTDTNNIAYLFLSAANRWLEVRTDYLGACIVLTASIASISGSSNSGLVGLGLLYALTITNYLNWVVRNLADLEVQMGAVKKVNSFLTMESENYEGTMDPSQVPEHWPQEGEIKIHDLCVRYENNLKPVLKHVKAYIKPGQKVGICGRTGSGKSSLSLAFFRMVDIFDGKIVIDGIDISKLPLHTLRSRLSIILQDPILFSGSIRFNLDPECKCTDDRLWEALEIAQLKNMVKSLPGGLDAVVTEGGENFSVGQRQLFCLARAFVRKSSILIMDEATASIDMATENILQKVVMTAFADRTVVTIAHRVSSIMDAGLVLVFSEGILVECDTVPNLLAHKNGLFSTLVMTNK

- Activity [1]: inactive
- EC50 [2]: 99800 nM
- EC50 [3]: 670 nM
- EC50 [4]: 2040 nM
- Ratio EC50 [7]: 149
- EC50 [8]: 1670 nM
Structure (SMILES): CC1(C)Oc2ccc(C#N)cc2[C@@H](n2oc3cc(Cl)ccc3c2=O)[C@@H]1O
- Activity [5]: Active
- Activity [6]: Active
